The list is not random: actives were taken first. Their share in the collection is about 1.4%.
ZTA counter – blocks Epstein-Barr virus ZTA, an EBNA-1 counter-screen; ZTA-DNA binding, fluorescence polarization; P03206; AID 2234; 320,000 tested, 0.15% active; inhibition, % at 11 µM; in the data active = inhibition above about 33%
Target sequence (P03206 whole entry, looked up): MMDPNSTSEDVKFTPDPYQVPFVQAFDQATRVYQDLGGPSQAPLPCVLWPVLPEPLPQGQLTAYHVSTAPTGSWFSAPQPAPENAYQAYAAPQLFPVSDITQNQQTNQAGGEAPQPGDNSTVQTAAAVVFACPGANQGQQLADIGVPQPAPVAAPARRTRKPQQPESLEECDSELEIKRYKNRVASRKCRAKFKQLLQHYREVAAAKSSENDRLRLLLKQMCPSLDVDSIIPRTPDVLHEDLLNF
EBNA-1 inhibitor – blocks EBNA-1 binding to DNA. EBNA-1 DNA binding, fluorescence polarization. 300,000 tested, 0.34% active. inhibition, % at 14.8 µM; in the data active = inhibition above about 28%
HCV NS3 hel inh – inhibitors of Hepatitis C virus NS3 helicase; NS3 helicase DNA unwinding, Cy5 molecular beacon fluorescence; inhibition, % at 10.9 µM; 290,000 tested, 0.56% active; AID 1800;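 active = inhibition above the mean of all tested compounds plus 3 SD, set per campaign, cut at about 35% in these data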;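 note: 0% = DMSO wells and 100% = thioflavine S control wells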
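System: Hepatitis C virus NS3 helicase domain fragment enzyme | Reagent: Annealed dual-labelled DNA beacon duplex, ATP-started | Compound dosing: 10.9 µM single point, 0.8% DMSO | Incubation: 1 h reaction at 25 °C, ATP-initiated | Technique: Cy5 fluorescence | Evaluation: Percent inhibition from t60/t0 fluorescence ratio | Benchmarks: Low DMSO, high thioflavine S at 110 µM | Replication: Singlicate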
UBC9 SUMO inh – SUMOylation inhibition. 290,000 tested, 0.36% active. inhibition, % at 35 µM. AID 2006. HTRF SUMOylation assay, SAE1/SAE2 + UBC9, in vitro. P63279; in the data active = inhibition above about 50%, passing the limit was not always enough
Target sequence (P63279 whole entry, looked up): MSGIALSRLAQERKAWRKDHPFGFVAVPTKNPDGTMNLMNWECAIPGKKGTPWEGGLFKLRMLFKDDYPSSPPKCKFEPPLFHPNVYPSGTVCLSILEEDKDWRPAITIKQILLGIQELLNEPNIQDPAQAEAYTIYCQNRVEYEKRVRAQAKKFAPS
HCV core dimer – blocks dimerization of HCV core protein; 300,000 tested, 0.33% active; inhibition, % at 5 µM; TR-FRET GST/Flag-core106 dimerization, 1536-well;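 active = inhibition above the mean of all tested compounds plus 3 SD, set per screening campaign, cut at about 45% in these data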
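Assay system – GST-tagged and Flag-tagged HCV core protein residues 1-106 · Quantity – core106 proteins, GST 13.5 nM and Flag 17 nM · Benchmarks – unlabelled core106 and no-GST-core106 wells · Read-out basis – percent inhibition of core106 dimerization signal · Detection – time-resolved FRET, ex 340 nm, em 617 and 671 nm · Schedule – 4 h at 22.5 °C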
EBNA-1 confirm – EBNA-1 (EBV) inhibition, confirmation. shares compounds with EBNA-1 inhibitor. Recombinant EBNA-1 DBD, Cy5-DNA fluorescence polarization. inhibition, % at 14.8 µM. 830 tested, 35% active. AID 2292;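 active = mean inhibition across replicates above a set limit taken from the earlier primary screen, cut at about 28% in these data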;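 note: plate controls were EBNA-1 protein with DMSO for no effect and wells lacking EBNA-1 for full effect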
ZTA counter trip – counter-screen for EBNA-1 inhibitors: Epstein-Barr virus ZTA inhibitors, triplicate; shares compounds with EBNA-1 inhibitor; Zta-ZRE DNA binding, Cy5 fluorescence polarization; 830 tested, under 10 active; inhibition, % at 11.1 µM; AID 2328;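 active = mean inhibition over triplicates above a set limit taken from the primary EBNA-1 screen, cut at about 37% in these data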;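 note: purified full length Zta protein with Cy5 labeled ZRE DNA probe; 0% = Zta with DMSO and 100% = wells lacking Zta protein; inhibitors lower polarization by freeing the labeled DNA probe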
The depositor's hits bear a star; · = no result shown; + = active, no number.

SMILES	ZTA counter	EBNA-1 inhibitor	HCV NS3 hel inh	UBC9 SUMO inh	HCV core dimer	EBNA-1 confirm	ZTA counter trip
COc1ccccc1CNS(=O)(=O)c1ccc(-c2cnc(C3CC3)o2)cc1	-10	-2	-8	14	-5	·	·
Oc1cccc(C=NCc2ccccc2)c1O	-24	2	18	61	3	·	·
N#CC(C#N)=Cc1c[nH]c(=O)c(C#N)c1Nc1ccccc1	-1	18	·	·	-1	·	·
C=CC[C@]12CC=CC(=O)[C@@]1(O)O[C@H](c1ccc(OC)c(OC)c1)[C@H]2C	19	-11	·	·	-4	·	·
COc1ccc(Cc2nnc(NC(=O)Nc3ccccc3)s2)cc1OC	-3	60*	5	13	12	26	3
Cc1cc(NC(=O)c2ccccc2C)n(-c2cccc(F)c2)n1	4	1	8	0	-6	·	·
CC(=O)Nc1ccc(NC(=O)CSc2ccc(-c3ccc4c(c3)OCO4)nn2)cc1	6	49*	10	25	-5	24	3
Cc1cccc(C(=O)Oc2ccccc2/C=N/Nc2ccc([N+](=O)[O-])cc2)c1	4	34*	9	-9	2	41*	0
CCCN(CC(=O)Nc1ccc(C(N)=O)cc1)CC(=O)Nc1ccc(Cl)cc1Cl	0	29*	-1	4	7	10	7
N#Cc1cc2c(nc1SCC(=O)Nc1sc3c(c1C#N)CCC3)CCC2	0	1	8	-7	17	·	·
CCc1nnc(NC(=O)CSc2ccc(-c3nc4ccccc4[nH]3)cn2)s1	14	58*	-10	3	12	53*	0
O=C(NCC1CCCO1)c1ccc(Br)c(S(=O)(=O)N2CCOCC2)c1 (stereo not drawn)	-3	·	·	·	·	·	·
S=c1nc[nH]c2c1[nH]c1ccc(Cl)cc12	12	43*	-7	-7	33	22	0
Cc1csc(NC(=O)C2CC(=O)N(c3ccc(C)c(C)c3)C2)n1 (stereo not drawn)	5	6	4	14	8	·	·
CCCOc1ccc(/C=C/c2[nH]c(=O)[nH]c(=O)c2[N+](=O)[O-])cc1OCC	3	-14	6	-12	10	·	·
CC(=O)CCc1c(C)nc2ccc(C(=O)O)cc2c1Cl	8	31*	2	12	-11	-13	-22
Nc1c(C(=O)NCc2ccc3c(c2)OCO3)nnn1Cc1cccc(F)c1	-3	76*	-6	10	3	29*	8
O=C(COC(=O)c1ccccc1Cl)Nc1ccc2[nH]c(=O)[nH]c2c1	19	-1	·	·	-1	·	·
Nc1c(C(=O)Nc2ccc3c(c2)OCCO3)nnn1Cc1cccc(F)c1	7	35*	·	·	-2	87*	0
CCNC(=S)Nc1ccc(Cc2nc3ccccc3[nH]2)cc1	2	-17	-13	4	1	·	·
Cc1ccccc1OCc1nc(-c2ccc(NC(=O)c3ccc4c(c3)OCO4)cc2)no1	4	29*	-7	39	17	39*	25
Cc1ccc(C(=O)Nc2nc(-c3ccccn3)cs2)cc1S(=O)(=O)N1CCOCC1	-2	·	·	·	·	·	·
Cc1ccc(CN(c2ccc(C(=O)NCc3ccc4c(c3)OCO4)cc2)S(C)(=O)=O)cc1	2	35*	-15	-10	1	14	-3
CC(C)c1ccc(/C=C2\SC(=O)N(CC(=O)NCCCn3ccnc3)C2=O)cc1	11	-1	-76	0	3	·	·
CC(C)C(=O)Nc1ccc(C(=O)NNC(=O)CCCOc2ccc(Cl)cc2Cl)cc1	-8	36*	-2	23	0	15	10
SMILES	ZTA counter	EBNA-1 inhibitor	HCV NS3 hel inh	UBC9 SUMO inh	HCV core dimer	EBNA-1 confirm	ZTA counter trip
CCN1C(=O)/C(=C2/C=Cc3cc(C)ccc3N2CC)N(C)C1=S	-3	29*	1	-24	-46	-3	-10
Cc1ccc2cccc(NC(=S)NC(=O)c3ccnn3C)c2n1	-21	40*	-6	-35	5	32*	5
N#CC1=C(N)NC(SCC(=O)O)=C(C#N)C12CCCC2	-1	3	10	12	0	·	·
CCN(CC)C(=O)Cn1c(=O)n(CC(=O)N2CCCCC2)c(=O)c2sccc21	0	-7	8	10	-11	·	·
c1ccc(C2CCC(N3CCN(c4ccccc4)CC3)CC2)cc1 (stereo not drawn)	-30	-12	-7	-8	-11	·	·
Cc1ccc(NC(=O)c2ccc(N3CCCC3=O)cc2)cc1S(=O)(=O)N1CCCCC1	-17	·	·	·	·	·	·
Cc1ccc(-c2nnc(NCc3nc4ccccc4[nH]3)c3ccccc23)cc1S(=O)(=O)N1CCOCC1	10	3	-42	-53	9	·	·
O=C1CC(Nc2ccccc2)C(=O)N1c1ccc(N2CCOCC2)cc1 (stereo not drawn)	-1	12	3	-14	5	·	·
CCOc1ccc2nc(NCCNC(=O)Nc3ccccc3)c(C#N)cc2c1	4	34*	0	49	-6	18	-13
Cc1ccc(NC(=S)N/N=C/c2c(C)nn(-c3ccccc3)c2N2CCCC2)cc1	0	39*	-1	-8	21	-3	-7
Cc1cccc(NC(=O)/C(C#N)=C/c2cn(CC(=O)NCc3ccco3)c3ccccc23)c1C	1	35*	-18	58*	8	30*	-1
Cc1ccc(OCC(=O)NC(=S)Nc2cccc(NC(=O)c3ccccc3)c2)cc1	14	29*	2	10	12	17	-6
O=C(CSc1cn(Cc2ccccc2)c2ccccc12)Nc1nccs1	2	36*	-10	-9	-87	8	6
CC(OC(=O)c1ccc(Cl)cc1)C(=O)NCC1CCCCC1 (stereo not drawn)	-9	·	·	·	·	·	·
NS(=O)(=O)c1ccc(NC(=O)/C=C/c2cn(-c3ccccc3)nc2-c2cccc(Cl)c2)cc1	5	30*	-8	34	-6	39*	9
Cc1ccc(C)c(OCCC(=O)Nc2ccc3c(c2)OCO3)c1	-3	·	·	·	·	·	·
Cc1cc(Cl)ccc1NC(=O)CN(C)C1=NS(=O)(=O)c2ccccc21	10	·	·	·	·	·	·
CN(C(=O)CSc1nc2ccccc2[nH]1)C1CCS(=O)(=O)C1 (stereo not drawn)	-2	·	·	·	·	·	·
COc1ccc(C(=O)Nc2nnc(Cc3cccs3)s2)cc1OC	12	30*	11	-22	15	52*	8
